# Screening data as filed in PubChem.
# proCasp3 act: activates human procaspase-3; P42574; recombinant procaspase-3 D3A, Ac-DEVD-pNA absorbance 405 nm; activation, % at 8.5 µM; 330,000 compounds, 0.11% hits; AID 463141;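 active = activation above the mean of all tested compounds plus 3 SD, cut at about 21% in these data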;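 also: 0% = DMSO alone and 100% = DMSO wells spiked with extra 5 µM PC-3 D3A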
#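 Assay system – Procaspase-3 D3A mutant · Benchmarks – DMSO low control, extra-enzyme high control · Technique – 405 nm absorbance of p-nitroaniline, reads at 0 and 120 min · Doses – 8.5 µM nominal · Measure – % activation between DMSO and enzyme-spiked controls · Also added – Ac-DEVD-pNA chromogenic peptide substrate · Schedule – 1 h compound preincubation, 2 h substrate hydrolysis at 25 °C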
# IDE cell activ: IDE (human) activation, cell-based. P14735. HEK cells, FAbeta-B cleavage, fluorescence polarization; 0% vehicle, 100% cell-free pure enzyme wells. activation, % at 5.96 µM. 340,000 compounds, 0.073% hits. AID 493087;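 active = activation above the mean of all tested compounds plus 3 SD, set per screening campaign, cut at about 17% in these data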
# Target sequence (P14735 whole entry, looked up): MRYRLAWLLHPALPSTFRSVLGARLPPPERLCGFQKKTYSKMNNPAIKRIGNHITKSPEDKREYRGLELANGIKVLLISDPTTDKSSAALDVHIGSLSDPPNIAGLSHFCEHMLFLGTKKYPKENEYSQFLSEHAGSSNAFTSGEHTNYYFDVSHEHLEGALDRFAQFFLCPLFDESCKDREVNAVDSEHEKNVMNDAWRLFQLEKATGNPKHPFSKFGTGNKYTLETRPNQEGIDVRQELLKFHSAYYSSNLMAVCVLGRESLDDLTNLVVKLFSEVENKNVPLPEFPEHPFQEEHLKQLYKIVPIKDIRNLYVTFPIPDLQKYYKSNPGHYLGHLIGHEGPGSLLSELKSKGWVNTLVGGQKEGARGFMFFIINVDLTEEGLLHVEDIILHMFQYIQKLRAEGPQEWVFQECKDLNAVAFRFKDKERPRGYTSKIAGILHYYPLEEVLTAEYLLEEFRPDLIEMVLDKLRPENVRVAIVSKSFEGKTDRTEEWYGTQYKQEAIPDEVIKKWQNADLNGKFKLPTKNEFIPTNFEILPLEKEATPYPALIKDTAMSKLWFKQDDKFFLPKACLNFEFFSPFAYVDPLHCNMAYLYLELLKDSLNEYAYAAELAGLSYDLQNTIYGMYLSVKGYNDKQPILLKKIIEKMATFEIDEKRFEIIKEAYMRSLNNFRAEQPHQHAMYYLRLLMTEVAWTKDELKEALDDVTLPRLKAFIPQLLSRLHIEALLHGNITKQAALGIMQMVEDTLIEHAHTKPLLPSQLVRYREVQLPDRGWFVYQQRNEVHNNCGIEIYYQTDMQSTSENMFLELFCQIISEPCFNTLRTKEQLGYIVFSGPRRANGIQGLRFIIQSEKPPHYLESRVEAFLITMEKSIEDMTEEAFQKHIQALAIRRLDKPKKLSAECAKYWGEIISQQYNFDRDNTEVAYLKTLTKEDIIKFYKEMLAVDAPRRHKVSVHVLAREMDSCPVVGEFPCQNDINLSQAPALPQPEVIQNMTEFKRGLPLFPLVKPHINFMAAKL
# IDE cell inh: inhibitors of human insulin-degrading enzyme in cells; P14735; HEK cells, FAbetaB cleavage, fluorescence polarization; inhibition, % at 5.59 µM; 320,000 compounds, 0.41% hits; AID 434962;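 active = percent inhibition above the average of all tested compounds plus 3 SD, set per screening campaign, cut at about 16% in these data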;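 also: IDE supplied by intact live HEK cells; FP after avidin binding of uncleaved biotin substrate so inhibition keeps polarization high; 0% = DMSO wells and 100% = 60 µM reference IDE inhibitor Ii1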
# proCasp7 act: activates human procaspase-7, counter-screen for procaspase-3 activators. 330,000 compounds, 0.093% hits. P55210. recombinant procaspase-7, Ac-DEVD-pNA absorbance 405 nm; D23A/D198A/D206A triple mutant, cannot self-cleave; scale: DMSO 0, 5 µM enzyme 100. activation, % at 8.5 µM. AID 463210;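 active = percent activation above the screen-wide mean plus 3 SD, cut at about 25% in these data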
#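 System: Procaspase-7 triple mutant (PC-7 D3A); measure: % activation from two-timepoint absorbance difference, scaled to controls; times: 1 h compound preincubation, 2 h substrate cleavage, 25 °C; also added: Ac-DEVD-pNA substrate, 400 µM as added; measured by: Epi-absorbance of released pNA at 405 nm, two timepoints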
# PHOSPHO1 block: PHOSPHO1 (human) inhibition. Q8TCT1. 290,000 compounds, 1.1% hits. recombinant PHOSPHO1, absorbance phosphatase assay. inhibition, % at 13.3 µM; in the data active = inhibition above about 60%
# UBC13 polyUb: blocks human UBC13 polyubiquitin chain formation. inhibition, % at 20 µM. 330,000 compounds, 0.47% hits. AID 485273. P61088. TR-FRET; in the data active = inhibition above about 45%, passing the limit was not always enough
# Casp3 counter: caspase-3 inhibition (UBC13 counter-screen). 1,400 compounds, 4% hits. shares compounds with UBC13 polyUb. inhibition, % at 20 µM. Recombinant caspase-3, Caspase-Glo 3/7 luminescence, 60 min;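 active = mean inhibition across replicates above about 26%, limit read from the data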;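 also: plate controls were DMSO with caspase-3 for no effect and DMSO wells lacking enzyme for full effect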
# UBC13 confirm: confirmation of human UBC13 polyubiquitin inhibitors | shares compounds with UBC13 polyUb | UBC13 polyubiquitination, TR-FRET, biochemical | inhibition, % at 10 µM | 1,400 compounds, 68% hits | AID 488859; in the data active = inhibition above about 45%
# Active calls of the source: *; nt = no result shown. Only some compounds are listed: those with a hit (about 1.9% of all), similar ones and a draw of the others.
SMILES,proCasp3 act,IDE cell activ,IDE cell inh,proCasp7 act,PHOSPHO1 block,UBC13 polyUb,Casp3 counter,UBC13 confirm
CC1CN(C(=O)CCC(=O)NCc2ccccc2)c2ccccc2O1 (stereo unspecified),-1,-5,-1,-11,-98,-9,nt,nt
CC(C)(C)OC(=O)[C@H](Cc1ccccc1)NC(=O)c1[nH]cnc1C(=O)N[C@@H](Cc1ccccc1)C(=O)OCc1ccccc1,4,8,-2,-4,-30,-60,nt,nt
CCOc1ccc(S(=O)(=O)N2CCCC(C(=O)NCCN3CCOCC3)C2)cc1Cl (stereo unspecified),0,-3,2,0,2,-2,nt,nt
Cc1cc(/C=C2\SC(=S)N(C)C2=O)c(C)n1-c1ccc(O)cc1,nt,-20,15,-1,28,-50,nt,nt
COc1ccc(NS(=O)(=O)c2cc(C(=O)N3CCC3)ccc2C)cc1,2,-3,-2,7,nt,71*,3,77*
CCN(CC)CCOC(=O)c1ccc(N/C=C(/C#N)c2nc(-c3ccc4c(c3)OCO4)cs2)cc1,-3,7,-1,-1,10,108*,1,132*
O=C(Nc1ccncc1)C1CCN(S(=O)(=O)c2cccc(C(F)(F)F)c2)CC1,11,3,-1,8,nt,54*,1,32
OC[C@H](O)[C@H](O)[C@@H](O)[C@@H](O)[C@@H]1SC(c2ccccc2)=NN1c1ccccc1,11,nt,8,0,-35,4,nt,nt
CC(C)c1ccc(NC(=O)CSc2nc3ccccc3nc2N2CCCC2)cc1,0,3,2,-4,15,0,nt,nt
O=C(CSCCO)Nc1cccc(C(F)(F)F)c1,-2,1,3,12,6,20,nt,nt
CC1=NN(C(=S)Nc2ccccc2)C(c2ccccc2)C1 (stereo unspecified),4,3,2,-5,-42,0,nt,nt
Cc1ccc(C(=O)NCCN2C3=NC[C@H](Cc4ccc(O)cc4)N3C[C@H]2Cc2ccc(O)cc2)cc1Br,7,-6,9,9,36,55*,0,27
CN(C)S(=O)(=O)c1cccc(COc2ncnc3c(Cl)cc(Cl)cc23)c1,2,4,7,6,-37,64*,6,76*
Cc1cccc(Nc2c(O)nc[nH]c2=O)c1,nt,-2,nt,nt,nt,nt,nt,nt
CC(=O)Nc1ccc(NC(=O)C(C)Sc2nc3nc(C)cc(C)n3n2)cc1 (stereo unspecified),1,2,-5,7,nt,-6,nt,nt
COc1ccc2nc(C)cc(N/N=C/c3cccc(OC)c3O)c2c1,-2,-3,-5,-6,-13,58*,2,111*
O=C(Cn1ncc2c([nH]c3ccccc32)c1=O)Nc1cccnc1,9,1,0,11,18,-11,nt,nt
CC1CN(S(=O)(=O)c2cccc(C(=O)N(Cc3nnc(-c4ccccc4Cl)o3)C3CC3)c2)CC(C)O1 (stereo unspecified),-10,-3,10,-6,nt,51*,-2,86*
Cc1cccc(NC(=O)CCCNC(=O)c2ccc(Cl)cc2)n1,9,-1,1,-1,28,5,nt,nt
CCCCN1C(=N)N([C@@H](C)CN2CCC[C@H]2CN2C(N)=NC[C@@H]2Cc2ccccc2)C[C@H]1Cc1ccccc1,1,7,1,-10,nt,28,nt,nt
CCCCCCCCCC[N+](C)(C)CC/C=C1/c2ccccc2Sc2ccc(Cl)cc21,-9,11,-13,-1,36,107*,-2,119*
Cc1ccc(NC(=O)Cn2cnc3c(NCc4ccccc4)ncnc32)cc1C,-1,2,nt,6,nt,nt,nt,nt
COc1ccc(C)cc1Nc1n[n+](-c2ccccc2)c(-c2ccc(OC)c(OC)c2OC)s1,-4,-2,2,-9,-13,48*,-4,30
CCCCCCCCCCCCC/C=C/[C@@H](O)[C@@H](N)CO,-3,-6,-3,12,nt,108*,-3,114*
FC(F)(F)c1cc(CCN2CCNC[C@@H]2Cc2ccccc2)cc(C(F)(F)F)c1,0,1,2,4,nt,64*,0,51*
SMILES,proCasp3 act,IDE cell activ,IDE cell inh,proCasp7 act,PHOSPHO1 block,UBC13 polyUb,Casp3 counter,UBC13 confirm
Cc1sc2nc(C(C)Nc3ccccc3N3CCOCC3)[nH]c(=O)c2c1C (stereo unspecified),-5,4,2,5,34,74*,-1,87*
COc1ccccc1NS(=O)(=O)c1cccc(C(=O)N/N=C/c2c(CO)cnc(C)c2O)c1,-3,3,7,-12,nt,72*,1,19
CCc1nnc(NC(=O)CN2CCCC(C)C2)s1 (stereo unspecified),-3,9,-1,14,52,0,nt,nt
Cc1ncc(CO)c(/C=N/NC(=S)Nc2ccc(Cl)c(Cl)c2)c1O,2,-1,3,-7,-78,51*,-2,28
O=C(CCNC(=O)c1ccco1)NCc1ccc(F)cc1,4,3,4,10,nt,-2,nt,nt
CC(C)(C)NS(=O)(=O)c1ccc(NC(=O)C2CC(=O)N(CCc3ccc(F)cc3)C2)cc1 (stereo unspecified),-3,1,1,-2,19,-7,nt,nt
COc1ccccc1-c1sc2cc3c(cc2c1-c1ccc(OCCN2CCCCC2)cc1)OCO3,6,6,-3,15,nt,77*,0,69*
COc1cccc2c1NC(C(=O)O)C1CC=CC21 (stereo unspecified),-5,1,4,-12,3,45*,3,47*
CC(C)n1c(NCc2cc(Cl)ccc2O)nc2ccccc21,-1,-7,1,-3,3,67*,0,54*
CCCCN1C(=N)N([C@@H](CCC)CN2CCC[C@H]2CN2C(N)=NC[C@H]2CC(C)C)C[C@H]1Cc1ccccc1,9,5,1,6,nt,51*,2,38
Cc1cccc(NC(=O)c2cnn(-c3ccccc3)c2C)c1C,2,1,-4,0,49,1,nt,nt
COC(=O)CNc1nc(Cl)nc(NC2CCCCC2)n1,nt,0,nt,nt,-59,0,nt,nt
O=C(NNC(=O)C1CCN(S(=O)(=O)c2ccc(Cl)cc2)CC1)c1ccc(S(=O)(=O)N2CCCCC2)cc1,2,3,1,4,16,56*,7,52*
COCCN(C(=O)COC(=O)C1CC1C)c1c(N)n(Cc2ccccc2)c(=O)[nH]c1=O (stereo unspecified),7,2,3,5,nt,2,nt,nt
COc1cc(/C=C(\C#N)c2nc(-c3cc4ccccc4oc3=O)cs2)ccc1O,1,-3,0,-5,-11,-55,nt,nt
